The record followed here is ChEMBL document CHEMBL1151903, “Unique behavior of 2,6-bis(bromomethyl)naphthalene as a highly active organic DNA crosslinking molecule” (Bioorg Med Chem, 2009).

Data set [1] is described as follows: Stability in aqueous solution assessed as half life. The data set is classed as physicochemical. An outline of the steps: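 Compound at final 10 µM in 0.01 M sodium phosphate buffer pH 7.4/MeCN (4:1). Decomposition followed by reversed-phase RP-18 HPLC with UV detection, eluting with MeCN–H2O or MeOH–H2O; half-life taken from the decomposition rate.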
Data set [2] deals with Salmonella enterica subsp. enterica. As to the kind of experiment: Mutagenic activity in Salmonella typhimurium TA92 assessed as crosslinking-associated increase in number of revertants after 2 days by Ames test. The data set is classed as toxicity, organism-based. The note with it: salmonella enterica subsp. enterica serovar typhimurium, 48 h. An outline of the steps:
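TA92 grown 15.5 h at 37 °C in nutrient broth/NaCl. Culture (0.1 mL) mixed with DMSO-diluted compound (50 µL) in 0.1 M sodium phosphate pH 7.4 and preincubated 20 min at 37 °C. Mixed into 0.6% soft agar and overlaid on minimal agar. Revertant colonies counted manually after 2 days at 37 °C; mean of six plates.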
(In general: In the Ames test, an excess of revertant colonies over the control signals mutagenicity.)

In data set [3] the test system is CCRF-HSB-2. As to the kind of experiment: Antiproliferative activity against human CCRF-HSB2 cells after 24 hrs by trypan blue exclusion assay. The data set is classed as functional, cell-based. The note with it: CCRF-HSB-2, 24 h. An outline of the steps: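 CCRF-HSB-2 cells in RPMI1640 with 10% fetal calf serum, 37 °C, 5% CO2, seeded at 3 × 10^5 cell/mL in 3 mL per well. Pre-incubated 24 h, then given compound as DMSO solution (3 µL per well) for 24 h. Trypan blue-excluding cells counted.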

Data set [4] concerns Nucleic Acid. As to the kind of experiment: Induction of […] DNA interstrand crosslinking activity at > 100 uM after 6 hrs by agarose gel electrophoresis. The data set is classed as nucleic-acid assay. In outline: (§1)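 Linearized pBluescript plasmid DNA (460 ng) exposed to compound in DMSO at 37 °C for 6 h. DNA recovered by EtOH precipitation and lyophilized, then taken up in 1 mM EDTA in 30% aqueous DMSO. Heat-denatured at 95 °C for 5 min and ice-quenched. Run on 1% agarose gel and stained with ethidium bromide.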

In data set [5] the test system is Salmonella enterica subsp. enterica. As to the kind of experiment: Mutagenic activity in Salmonella typhimurium TA100 assessed as crosslinking-associated increase in number of revertants after 2 days by Ames test. The data set is classed as toxicity, organism-based. To be noted: salmonella enterica subsp. enterica serovar typhimurium, 48 h.
Data set [6] relates to Nucleic Acid. As to the kind of experiment: Induction of […] DNA interstrand crosslinking activity at 1 uM after 6 hrs by agarose gel electrophoresis. The data set is classed as nucleic-acid assay. An outline of the steps:
as §1

The subject of data set [7] is Nucleic Acid. As to the kind of experiment: Induction of […] DNA interstrand crosslinking activity at 10 uM after 6 hrs by agarose gel electrophoresis. The data set is classed as nucleic-acid assay. An outline of the steps:
as §1

Structures are written as SMILES. The source made the active and inactive calls. Bounds are passed on as bounds.

In general, half-life refers to the time needed for the level to fall by half in the phase considered. A word on the IC50: it is the midpoint of a concentration-inhibition curve.

Consider `ClCc1ccc(CCl)c2ccccc12`, for which, in data set [1], the half-life was 5.5 h.
On the same count and under the same terms, to `BrCc1ccc2nc(CBr)ccc2c1` belongs 12.8 h.
For the molecule `BrCc1ccc(CBr)c2ncccc12`, in data set [1], the half-life amounted to 10.5 h.
With `ClCc1ccc2cc(CCl)ccc2c1`, the half-life in data set [1] came out at 0.95 h.
Consider `BrCc1ccc2cc(CBr)ccc2c1`, for which the result in data set [2] and in data set [5] was Active. In data set [3], this molecule gave an IC50 of 4 µM. Besides, the outcome in data set [4] was inactive. The half-life in data set [1] is less than 0.167 h.
Turning to `BrCc1ccc(CBr)c2ccccc12`, the result in data set [6] and in data set [7] was Active. In addition, the outcome in data set [2] and in data set [5] was Active. The half-life in data set [1] stood at 0.567 h.
